This is an account of results in ChEMBL document CHEMBL1128750 (J Med Chem, 1995).

The structures appear in SMILES notation. pIC50: −log10 of the molar value.

One assay deals with MCF7. Description: In vitro cytotoxicity against hormone-responsive MCF-7 cell line. The format is functional, cell-based. As to conditions: Homo sapiens. The method, boiled down:
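MCF-7 cells kept in DMEM with L-glutamine, gentamycin, fungisone, insulin and 5% FBS. For the assay, 5 × 10³ cells/well were plated in DMEM with 2% carbon-stripped FBS and held 24 h at 37 °C. Compounds were then added in fresh medium for 24 h. Viable cells were read by MTT, triplicate wells per concentration, and IC50 was taken from four concentrations.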

A short description of assay [1]: (§1) Inhibition of calmodulin-dependent Phosphodiesterase. The method, boiled down: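 Calmodulin-dependent cAMP phosphodiesterase assayed with cyclic [8-3H]AMP as substrate. Tritiated AMP was converted to adenosine by snake venom 5'-nucleotidase, and nucleosides were separated from substrate on Dowex anion exchange resin with 3 mM acetic acid. Basal, calmodulin-independent activity was taken with 1 mM EGTA. Compounds were added in DMSO at several concentrations. IC50 is the mean of triplicates ± standard error.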

The nature of assay [2]: as §1. This is another data set of the same source.

On to `CC/C(=C(\c1ccc(O)cc1)c1ccc(OCCN(C)C)cc1)c1ccccc1`, for which the figures for the negative logarithm of the IC50 (pIC50) (with MCF7; in assay [1]) were 4.81 and 4.72, respectively.
Consider `CC/C(=C(\c1ccc(I)cc1)c1ccc(OCCCN(C)C)cc1)c1ccccc1`, for which, in assay [1], the negative logarithm of the IC50 (pIC50) was 5.85.
Consider `CC/C(=C(\c1ccc(I)cc1)c1ccc(OCCCCN2CCCC2)cc1)c1ccccc1`, for which the figures for the negative logarithm of the IC50 (pIC50) (in the assay on MCF7; in assay [1]) were 5.40 and 6.00, respectively.
In turn, `CC/C(=C(\c1ccc(I)cc1)c1ccc(OCCCCN(C)C)cc1)c1ccccc1` gave a pIC50 in assay [1] of 5.89.
`CC/C(=C(\c1ccc(I)cc1)c1ccc(OCCCN2CCCC2)cc1)c1ccccc1`: the pIC50 is 5.35 in the assay with MCF7 and 5.96 in assay [1].
On to `CCCCc1ccc(/C(=C(\CC)c2ccccc2)c2ccc(OCCN(C)C)cc2)cc1`, for which the pIC50 in assay [1] is 5.43.
On the same count and under the same terms, for `C#Cc1ccc(/C(=C(\CC)c2ccccc2)c2ccc(OCCN(C)C)cc2)cc1` the value was 5.34.
On to `C#Cc1ccc(/C(=C(\CC)c2ccccc2)c2ccc(OCCN3CCCC3)cc2)cc1`, for which the negative-log IC50 (pIC50) in the assay with MCF7 is 4.83; in assay [1] it was 5.48.
`CC/C(=C(\c1ccc(I)cc1)c1ccc(OCCN(C)C)cc1)c1ccccc1`: in assay [1], the pIC50 was 5.64.
Still for that read-out and setting: under `CCCCc1ccc(/C(=C(\CC)c2ccccc2)c2ccc(OCCN3CCCC3)cc2)cc1` stands 5.74.
For `CC/C(=C(\c1ccc(I)cc1)c1ccc(OCCN2CCCC2)cc1)c1ccccc1` [IDOXIFENE], the results for the negative logarithm of the IC50 (pIC50) (in the assay on MCF7; in assay [1]) were 5.14 and 5.82, respectively.
On to `CC/C(=C(\c1ccccc1)c1ccc(OCCN(C)C)cc1)c1ccccc1` [TAMOXIFEN], for which the pIC50 is 4.85 with MCF7 and 5.17 in assay [2].

The pIC50 is −log10 of the IC50, conventionally taken in molar units. Low readings indicate a high IC50, high ones a low IC50.
